Compounds with a hit are over-represented: about 4.9% of the library has one in this group of screens.
NF-kB neuron act: raises NF-kB expression in human neuronal cells. NF-kB reporter expression; hits give high values. fold change at 12.5 µM. hit rate 1.6% among 190,000; in the data active = fold change above about 3.3
STAT1 act-1: STAT1 signaling activation | hit rate 2.6% among 200,000 | AID 932 | NIH 3T3 STAT1-luciferase reporter, IFN-gamma, luminescence; 100% = IFN-gamma alone, no compound | activation (% of control), % at 5.5 µM;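 active = activation above the screen-wide mean activation plus 3 SD, cut at about 130% in these data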;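 note: raw ratio to IFN-gamma control signal so 100% means no change and 0% no light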
STAT3 blocker: reduces IL-6 driven STAT3 reporter signal; U3A cells, IL-6 STAT3-luciferase reporter, luminescence; host cell line lacks STAT1; inhibition, % at 5.5 µM; hit rate 0.89% among 190,000; AID 862;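 active = inhibition above the mean inhibition across all screened compounds plus 3 SD, cut at about 44% in these data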;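 note: 0% = DMSO only wells and 100% = 100 µM nifuroxazide control wells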
STAT3 act-1: STAT3 signaling activation; U3A cells, IL-6 STAT3-luciferase reporter, luminescence; 100% = signal with IL-6 EC80 alone; activation (% of control), % at 5.6 µM; hit rate 0.91% among 190,000; AID 871;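 active = activation above the screen-wide mean of compound activation plus 3 SD, cut at about 130% in these data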;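 note: 0% = background luminescence of wells with medium and substrate only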
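Material: human U3A cells carrying STAT3-luciferase construct. Measured by: reporter luminescence signal. Timing: compound 1 h, then IL-6 6 h at 37 °C.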
APP 5'UTR act: APP 5'UTR luciferase reporter activation; SH-SY5Y APP 5'UTR luciferase reporter, luminescence; zero percent = DMSO vehicle wells; activation, % at 2 µM; hit rate 1% among 190,000; AID 1276;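 active = activation above a set limit, based on mean plus 3 SD of controls, cut at about 140% in these data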
STAT1 inh: inhibitors of IFN-gamma induced STAT1 signaling; NIH 3T3 STAT1-luciferase reporter, luminescence; AID 920; hit rate 0.35% among 200,000; inhibition, % at 5.5 µM;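 active = inhibition above a set limit, the mean inhibition across all tested compounds plus 3 SD, cut at about 34% in these data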;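 note: 0% = IFN-gamma with DMSO and 100% = IFN-gamma with 300 µM nifuroxazide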
STAT3 act-2: STAT3 activation, confirmation assay; hit rate 64% among 1,200; shares compounds with STAT3 act-1; AID 1267; U3A STAT3-luciferase reporter, IL-6 potentiation, luminescence; U3A cells lack STAT1; 100 means same as IL-6 alone; potentiation (% of control), % at 5.7 µM;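 active = percent activation of the STAT3 luciferase reporter above a set limit taken from the earlier primary screen, cut at about 130% in these data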;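 note: 0% = background signal of medium plus substrate and 100% = median of IL-6 with DMSO wells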
NFkB act STAT3ct: counter-screen for STAT3 activators: NF-kappaB activation | hit rate 11% among 1,200 | AID 1309 | human cells, NF-kappaB reporter activation | shares compounds with STAT3 act-1 | activation (% of control), % at 5.7 µM; in the data active = activation above about 120%;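 note: reporter induced by TNF-alpha stimulation; 100% = median of stimulated DMSO wells and 0% = no signal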
STAT1 act-2: STAT1 activation in STAT3 activator counter-screen; activation (% of control), % at 5.7 µM; shares compounds with STAT3 act-1; NIH 3T3 STAT1-luciferase reporter, IFN-gamma, luminescence; hit rate 13% among 1,200;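 active = activation above the solvent-only control well mean plus 3 SD, set per screening run, cut at about 120% in these data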;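 note: 100% = IFN-gamma with DMSO median signal so 100% means no change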
Active calls of the source: *.

Screening O=C(OCC(=O)N1CCCCC1)c1cc(NS(=O)(=O)c2ccc(Cl)c([N+](=O)[O-])c2)ccc1O returned NF-kB neuron act 0.78, STAT1 act-1 90.5, STAT3 blocker 0.2, STAT3 act-1 101.7, APP 5'UTR act 9.1 and STAT1 inh 10.6.
COc1ccc(-c2nc(CC(=O)O)cs2)cc1 was read as NF-kB neuron act 0.91, STAT1 act-1 99.0, STAT3 blocker 3.8, STAT3 act-1 99.8, APP 5'UTR act 6.8 and STAT1 inh 1.1.
Screening CCC(CC)C(=O)Nc1cccc(/C(C)=N/NC(=O)c2ccccc2Cl)c1 returned NF-kB neuron act 1.29, STAT1 act-1 101.2, STAT3 blocker 6.3, STAT3 act-1 95.0, APP 5'UTR act 10.6 and STAT1 inh -1.3.
Screening CCOC(=O)C1CCN(c2nc(-c3ccc(Br)cc3)nc3ccccc23)CC1 returned NF-kB neuron act 1.17, STAT1 act-1 95.4, STAT3 blocker -39.8, STAT3 act-1 142.5*, APP 5'UTR act 15.9, STAT1 inh 4.6, STAT3 act-2 137.4*, NFkB act STAT3ct 97.9 and STAT1 act-2 88.8.
For COc1ccc(Nc2nc3ccccc3c(=O)s2)c(OC)c1 the results were NF-kB neuron act 0.92, STAT1 act-1 98.9, STAT3 blocker 17.1, STAT3 act-1 86.9, APP 5'UTR act -1.2 and STAT1 inh 1.2.
Screening Cc1ccc(C(=O)Nc2cc(Cl)ccc2OC(=O)c2ccc(C)cc2)cc1 returned NF-kB neuron act 4.12*, STAT1 act-1 95.5, STAT3 blocker -44.6, STAT3 act-1 140.5*, APP 5'UTR act 77.5, STAT1 inh 5.0, STAT3 act-2 122.6, NFkB act STAT3ct 118.7 and STAT1 act-2 92.8.
O=c1oc2ccccc2cc1-c1nc(-c2cccs2)cs1 was read as NF-kB neuron act 1.32, STAT1 act-1 112.6, STAT3 blocker -70.1, STAT3 act-1 158.7*, STAT1 inh -20.2, STAT3 act-2 116.9, NFkB act STAT3ct 116.2 and STAT1 act-2 116.1.
For Clc1ccc(Nc2nc(-c3cccnc3)cs2)cc1 the results were NF-kB neuron act 1.88, STAT1 act-1 116.3, STAT3 blocker -104.4, STAT3 act-1 192.4*, APP 5'UTR act 47.2, STAT1 inh -17.7, STAT3 act-2 179.3*, NFkB act STAT3ct 121.5* and STAT1 act-2 139.3*.
O=c1[nH]nc(Cc2ccc3ccccc3n2)c2ccccc12 was read as NF-kB neuron act 1.52, STAT1 act-1 109.9, STAT3 blocker -58.0, STAT3 act-1 146.8*, APP 5'UTR act 28.5, STAT1 inh -11.1, STAT3 act-2 124.6, NFkB act STAT3ct 104.6 and STAT1 act-2 114.6.
`CCOc1ccc(NC(=O)C(Cc2ccccc2)N2C(=O)c3cccc4cccc(c34)C2=O)cc1` (stereo unspecified) gave NF-kB neuron act 1.14, STAT1 act-1 97.7, STAT3 blocker -35.8, STAT3 act-1 138.0*, APP 5'UTR act -1.6, STAT1 inh 0.4, STAT3 act-2 118.5, NFkB act STAT3ct 96.3 and STAT1 act-2 97.4.
COc1ccc(CNC(=O)CNC(=O)c2c(C)nn(C)c2Cl)cc1 was read as NF-kB neuron act 1.23, STAT1 act-1 102.9, STAT3 blocker 20.3, STAT3 act-1 87.5, APP 5'UTR act 0.9 and STAT1 inh -4.2.
Screening COc1cc(C=O)ccc1OCCCOc1ccc([N+](=O)[O-])cc1 returned NF-kB neuron act 0.89, STAT1 act-1 94.8, STAT3 blocker 3.4, STAT3 act-1 100.2, APP 5'UTR act -14.9 and STAT1 inh 5.7.
For O=C1OC2(CCCCC2)OC(=O)C1=CNc1ccc2c(c1)OCO2 the results were NF-kB neuron act 1.42, STAT1 act-1 113.5, STAT3 blocker 7.1, STAT3 act-1 103.7, APP 5'UTR act 0.5 and STAT1 inh -15.1.
`COc1cc(O)cc2occ(-c3ccc(O)cc3)c(=O)c12` gave NF-kB neuron act 1.39, STAT1 act-1 104.0, APP 5'UTR act 11.4 and STAT1 inh -5.7.
Screening COC(=O)c1n[nH]c2ccccc12 returned NF-kB neuron act 1.33, STAT1 act-1 98.1, STAT3 blocker -65.7, STAT3 act-1 160.4*, APP 5'UTR act 2.6, STAT1 inh 2.1, STAT3 act-2 153.9*, NFkB act STAT3ct 102.2 and STAT1 act-2 94.7.
For Cn1c(=O)c(C(=O)Nc2ccccn2)c(O)c2ccccc21 the results were NF-kB neuron act 4.47*, STAT1 act-1 121.4, STAT3 blocker -44.1, STAT3 act-1 139.3*, APP 5'UTR act 3.5, STAT1 inh -23.4, STAT3 act-2 178.4*, NFkB act STAT3ct 115.3 and STAT1 act-2 181.4*.
C/[N+]([O-])=C/c1c(OCc2ccc(Cl)cc2Cl)ccc2ccccc12 was read as NF-kB neuron act 1.03, STAT1 act-1 112.4, STAT3 blocker -30.9, STAT3 act-1 138.2*, APP 5'UTR act 22.4, STAT1 inh -13.2, STAT3 act-2 115.2, NFkB act STAT3ct 97.8 and STAT1 act-2 84.6.
COc1ccc(-c2nnc(SC(C)C(=O)NNC(=O)c3ccc(C)cc3)o2)cc1 (stereo unspecified) was read as NF-kB neuron act 1.43, STAT1 act-1 86.1, STAT3 blocker 0.3, STAT3 act-1 101.7, APP 5'UTR act -2.2 and STAT1 inh 15.5.
O=C(c1ccc(Cl)s1)N1CCN(c2nc3ccccc3s2)CC1 was read as NF-kB neuron act 0.85, STAT1 act-1 88.9, STAT3 blocker 35.8, STAT3 act-1 74.4, APP 5'UTR act -2.5 and STAT1 inh 12.4.
Screening CC(C)c1ccc(/C=N/NC(=O)C(=O)NCCCN2CCOCC2)cc1 returned NF-kB neuron act 1.11, STAT1 act-1 107.4, STAT3 blocker 2.2, STAT3 act-1 101.2, APP 5'UTR act 6.5 and STAT1 inh -8.2.
Screening CCc1nnc(NS(=O)(=O)c2ccc(N/C=C(\C=O)c3nc4cc(Cl)ccc4o3)cc2)s1 returned NF-kB neuron act 1.17, STAT1 act-1 101.8, STAT3 blocker -51.5, STAT3 act-1 149.2*, APP 5'UTR act 4.2, STAT1 inh -3.4, STAT3 act-2 135.0*, NFkB act STAT3ct 102.9 and STAT1 act-2 99.2.
`COc1ccc(-n2c(-c3ccc(Br)cc3)nc(=S)c3c2CCCC3)cc1` gave NF-kB neuron act 0.89, STAT1 act-1 106.1, STAT3 blocker -4.4, STAT3 act-1 103.3, APP 5'UTR act -7.5 and STAT1 inh -6.8.
